ChEMBL document CHEMBL4513216, “Probing the Open Global Health Chemical Diversity Library for Multistage-Active Starting Points for Next-Generation Antimalarials” (ACS Infect Dis, 2020)

test: Toxicity liver stage against HepG2, at 10uM; assay type: cell-based; set-up: test concentration 10 uM, cell line HepG2-A16-CD81EGFP; conditions: human, HepG2-A16-CD81EGFP cells; read-out: INHIBITION
In short: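 Uninfected HepG2-A16-CD81EGFP cells, 3 × 10^3 per well, 1536-well, plated on prespotted compound at 10 μM final, parasite-free screening media added to match infected plates; puromycin 10 μM positive, DMSO 0.5% negative; run in parallel with 48 h PbLuc assay at 37 °C, 5% CO2; viability by CellTiter-Glo luminescence, normalized to controls.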

SMILES	cytotoxicity at 10 µM [%]
Cn1nccc1-c1ncc2c(c1C(=O)O)CCN(Cc1cccnc1)C2	8.07
Cc1ccsc1C(=O)N1CC[C@H]2CO[C@H](CN(C)C)[C@H]2C1	2.93
O=C(CCNS(=O)(=O)c1ccc(F)c(F)c1)NCc1ccoc1	11.2
CN1CCC(N(Cc2ccccc2)C(=O)c2ccn3cncc3c2)CC1	5.68
CCOC(=O)C1(Cc2ccccc2-c2ccccc2OC)CCNCC1	-1.47
c1cc(CN2C[C@@H]3OCCN(CCN4CCCC4)[C@@H]3C2)ccn1	3.39
CC1N(C)C(=O)COC12CCN(Cc1ccsc1)CC2 (stereo not drawn)	-5.24
CCCN(C(=O)CN1CCN(CC(C)O)CC1)C1=CCCCC1 (stereo not drawn)	4.13
CCCc1nc(C(=O)NCc2cccnc2-n2cncn2)cs1	-148
Cc1ncsc1CCN(C)Cc1cc2n(n1)CCN(Cc1ncc[nH]1)C2	-22.2
CCc1cnc(N)nc1NC(C)c1ccc(C)c(C)c1 (stereo not drawn)	21.3
CN(Cc1ccc(OC(F)F)cc1)C(=O)CS(=O)(=O)c1ccc(Cl)cc1	5.19
CCC(CO)NCc1ccc(-c2ccc(Br)cc2)o1 (stereo not drawn)	-5
CCN1CC[C@]2(CN(Cc3nccs3)C[C@H]2c2ccccc2)C1=O	4.89
CS(=O)(=O)CCCC(=O)Nc1cc(Cl)c(Cl)cn1	2.69
COCCN(C)CCN1CC2(CCN(C3CCSC3)CC2)OC1=O (stereo not drawn)	-2.28
Cn1cnc2c1C(COCC1CCOCC1)CN(c1ncccn1)C2 (stereo not drawn)	-74.1
CS(=O)(=O)c1ccc(NC(=O)NC2(c3ccccc3)CCC2)cc1	5.64
COCC1CC2(CCN(Cc3ccncc3)CC2)CN1C(C)C (stereo not drawn)	1.73
CCOc1ccnc(N2CCN(C(=O)C(C)(C)C#N)CC2)n1	-4.91
Cc1nn(C)c(Cl)c1C(=O)NCC1(C(N)=O)CCOCC1	1.64

SMILES	cytotoxicity at 10 µM [%]
Cc1cccc(C(=O)Nc2cccc3c2C(=O)NC3)n1	1.14
O=C(CSCC1CC1)N1CCCN(c2ccc(F)cc2)CC1	-4.43
O=c1ccc2c([nH]1)CCC(NCc1ccc3c(c1)OCO3)C2 (stereo not drawn)	6.69
COc1ccccc1-n1cc(C(=O)NCCn2nc(C)nc2C)cn1	9.27
COc1cc2c(c(OC)c1OC)CCN(CCn1cncn1)CC2	11.5
CCn1ccnc1CN1CCCN(C(=O)COC2CCCCC2)CC1	-11.7
CS(=O)(=O)NCCN(CCCO)C1CCc2ccccc21 (stereo not drawn)	3.09
CCN1CCCC(C)(C(=O)NCc2nccn2Cc2ccccc2)C1 (stereo not drawn)	4.69
CCn1ccnc1CN1CCCN(C(=O)C2(C#N)CCCCC2)CC1	3.75
CCN(CC)C(=O)[C@@H]1C[C@H](N)CN1c1noc(-c2ccccc2)n1	-49.8
Cc1ccc(N2CCCC(NC(=O)Cc3csc(C)n3)C2=O)cc1 (stereo not drawn)	-1.31
CCc1nc(C2CCCN2Cc2ccn(C)c(=O)c2)no1 (stereo not drawn)	-4.25
O=C(NCCN1CCOCC1)NCC(O)c1cccc(F)c1 (stereo not drawn)	-9.24
CCNc1cc2c(nn1)CCN(C(=O)CC1CCCCC1)C2	-10.3
Cc1csc(CNCC2CCCN(C(=O)OC(C)(C)C)C2)n1 (stereo not drawn)	-6.82
COc1cccc(CN2CCC(O)(c3ccc(C)cn3)CC2)c1OC	-107
O=C(NC1CC2(CCN(CCO)CC2)c2ccccc21)c1ccno1 (stereo not drawn)	-12.2
CCO[C@H]1CC[C@H]2[C@H]1OCCN2CCOCc1ccccc1	-111
Cc1ccc(C(=O)NS(=O)(=O)Cc2ccc(F)cc2)cc1S(C)(=O)=O	-7.36
Cc1noc(C)c1CN1CCN(Cc2nc(C3CC3)no2)CC1	31.4
Cn1ncc(NCc2cccc(F)c2)c(Cl)c1=O	-7.72

SMILES	cytotoxicity at 10 µM [%]
CC1CN(C(=O)CN(Cc2ccco2)C2CC2)CCO1 (stereo not drawn)	3.97
COCCNCC1(O)CCCN(Cc2ccc(F)c(F)c2)C1=O (stereo not drawn)	3.93
Cc1ccc(N2C[C@@H]3CN(Cc4ccoc4)CCO[C@@H]3C2)nn1	-12.8
CCC1C(=O)NCCN1c1cc(C)ncn1 (stereo not drawn)	3.41
CCC(CC)C(CNC(=O)Nc1ccc(C)cc1)N1CCOCC1 (stereo not drawn)	-5.9
O=C(c1cccc(Cl)c1)C1CCCN(c2nnc(C3CCC3)o2)C1 (stereo not drawn)	0.409
COc1ccnc(N2CCCN(C(=O)CCc3cnn(C)c3)CC2)n1	17.7
Cc1ncc(CN2CCCC(O)(c3ccc(F)cc3)CC2)n1C (stereo not drawn)	-4.04
COc1cc(C(=O)N(C)C)ccc1NC(=O)c1ccsc1	-2.53
COc1ncccc1CN1CCc2[nH]nc(C(=O)N(C)C)c2C1	1.55
COc1ccccc1CC(=O)N1CCC(NCc2ccccn2)CC1	-11.5
CCC(=O)N1CCC2(COCc3c(C)nc(NCc4ccco4)nc32)C1 (stereo not drawn)	1.75
COCCN(Cc1ccccn1)C(=O)Nc1cccnc1N1CCCC1	4.03
Cc1cc(C(=O)N2CCCC3(CNC(=O)O3)C2)c2c(C)nn(C)c2n1 (stereo not drawn)	10.8
Cc1ccc(C(=O)N(C)Cc2csc(C)n2)c(=O)[nH]1	3.97
Cc1nn(C)c(C)c1C1CCCN1C(=O)c1ccc2c(c1)OCCO2 (stereo not drawn)	-10.6
CCn1cc(NC(=O)C2CCN(Cc3nc(C)c(C)o3)CC2)cn1	5.3
CN(C)C(=O)C1CCCN1CCCNC(=O)c1ccccc1Cl (stereo not drawn)	-8.27
CCn1cc(CNc2ccc3nccnc3c2)cn1	1.42
O=C(NC1CC1)c1cc(C2CC2)nc2onc(C3CCNCC3)c12	7.16
CNc1nc2c(c(C(=O)N3CCCC3)n1)CN(C(=O)C1CCCC1)CC2	-114

SMILES	cytotoxicity at 10 µM [%]
Cn1cnnc1S(=O)(=O)C1CCN(C(=O)c2cccs2)CC1	6.03
CC(C)c1ncc2c(n1)CN(Cc1nc(-c3cccnc3)no1)CC2	-18.7
Cc1cc(C)n(CC2CN(Cc3nnc(C)o3)CCO2)n1 (stereo not drawn)	-7.95
CCCN1CCC(Nc2cc(-c3ccccc3)ccc2OC)CC1	0.906
COC(=O)NCC(=O)N(C)CC1Cc2ccccc2CN1C (stereo not drawn)	-6.24
COc1cccc2c1N(CC(=O)Nc1ccc(Cl)cn1)CCC2	64.9
CCN(CC)Cc1ccc(C(=O)N2CCN(CC(C)O)CC2)o1 (stereo not drawn)	-9.65
Cc1cc(C(=O)N2Cc3ccccc3OC3(CCOCC3)C2)nc(N)n1	-0.928
CCn1nc(C)cc1C(=O)Nc1cc(F)ccc1OCC1CCCO1 (stereo not drawn)	2.89
CC(C)N(CCO)C(=O)C1CCC(=O)N(CCc2ccc(Cl)cc2)C1 (stereo not drawn)	-8.27
Cc1cnn(CC(C)NCc2ccncc2)c1 (stereo not drawn)	-2.81
CC(C)NC(=O)N1CCC2(CCC(=O)N2CCN2CCCC2)CC1	3.7
CCOc1ccc2ccccc2c1CNCC1CCNCC1	-9.67
Cc1cc(CNC(=O)NCc2cccs2)ccc1S(C)(=O)=O	-6.97
CN(Cc1cc(-c2ccncc2)no1)Cc1nccn1C	0.884
COC[C@]1(O)CCN(C2CCN(c3ccc(Cl)cc3)CC2)CC1(C)C	-0.75
Cc1nn(CCO)c(C)c1CNC1CCOc2ccccc21 (stereo not drawn)	14.4
Cc1occc1C(=O)N1CCC2(CCN(Cc3cccs3)C2)CC1	-4.58
Cn1cc(-c2cnc(N3CCOCC3)nc2)cc1C(=O)NCCC#N	-83.9
Cn1c(=O)ccn(CC(=O)NCC2Cc3ccccc3O2)c1=O (stereo not drawn)	-0.387
